STAT3 act – STAT3 signaling activation; U3A cells, IL-6 STAT3-luciferase reporter, luminescence; 100% = signal with IL-6 EC80 alone; activation (% of control), % at 5.6 µM; hit rate 0.91% among 190,000; AID 871;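 active = activation above the screen-wide mean of compound activation plus 3 SD, cut at about 130% in these data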
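system = STAT3-luciferase reporter U3A cells | reagent = IL-6 stimulus at 33 ng/mL final | timing = 1 h compound pre-exposure, 6 h IL-6 stimulation, 37 °C | measured by = luminescence | evaluation = % activation versus median of IL-6-stimulated wells | control set = IL-6-only wells as 100% reference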
Cl transport mod – modulators of human KCC2 chloride dependent transport; KCC2 cells, thallium flux FluoZin-2 fluorescence; Q9H2X9; B-score of Tl+ flux slope (higher = more flux/activation; lower = inhibition) at 10 µM; AID 1456; hit rate 2.2% among 190,000;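 active = thallium flux slope and its plate-corrected score both differing from the plate sample mean at a set confidence after two filtering rounds, in either direction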;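 also: slope of fluorescence scaled to starting intensity during 10 to 20 s after thallium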
Target sequence (Q9H2X9 whole entry, looked up): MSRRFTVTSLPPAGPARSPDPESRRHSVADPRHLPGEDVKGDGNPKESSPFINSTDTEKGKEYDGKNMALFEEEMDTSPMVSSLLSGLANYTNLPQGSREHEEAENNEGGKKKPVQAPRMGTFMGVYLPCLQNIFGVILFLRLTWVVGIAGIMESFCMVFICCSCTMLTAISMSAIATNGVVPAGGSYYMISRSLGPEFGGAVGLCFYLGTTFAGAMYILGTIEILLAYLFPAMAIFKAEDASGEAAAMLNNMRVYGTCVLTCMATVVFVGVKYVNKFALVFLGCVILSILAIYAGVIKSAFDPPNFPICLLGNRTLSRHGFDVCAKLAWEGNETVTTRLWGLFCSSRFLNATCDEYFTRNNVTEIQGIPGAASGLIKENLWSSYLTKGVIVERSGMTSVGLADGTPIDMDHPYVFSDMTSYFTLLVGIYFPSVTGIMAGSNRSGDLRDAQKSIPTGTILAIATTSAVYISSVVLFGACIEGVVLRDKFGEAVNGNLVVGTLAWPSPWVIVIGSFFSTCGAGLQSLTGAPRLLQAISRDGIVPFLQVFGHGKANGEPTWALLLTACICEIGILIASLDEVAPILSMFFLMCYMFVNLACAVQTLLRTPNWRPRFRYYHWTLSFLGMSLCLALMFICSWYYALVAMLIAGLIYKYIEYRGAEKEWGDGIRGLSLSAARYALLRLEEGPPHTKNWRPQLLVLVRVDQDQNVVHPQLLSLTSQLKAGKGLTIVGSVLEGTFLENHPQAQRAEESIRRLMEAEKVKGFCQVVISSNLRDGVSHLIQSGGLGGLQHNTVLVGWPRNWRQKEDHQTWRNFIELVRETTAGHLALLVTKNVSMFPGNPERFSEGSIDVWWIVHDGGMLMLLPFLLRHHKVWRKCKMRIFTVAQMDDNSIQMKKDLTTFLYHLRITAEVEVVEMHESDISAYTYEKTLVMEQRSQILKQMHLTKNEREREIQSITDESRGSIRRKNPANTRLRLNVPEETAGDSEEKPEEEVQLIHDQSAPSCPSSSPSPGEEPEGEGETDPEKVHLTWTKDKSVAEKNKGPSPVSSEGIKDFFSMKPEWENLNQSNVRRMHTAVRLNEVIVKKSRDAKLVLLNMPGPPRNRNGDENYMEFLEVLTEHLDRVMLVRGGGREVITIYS
STAT3 inh-1 – reduces IL-6 driven STAT3 reporter signal; hit rate 0.89% among 190,000; U3A cells, IL-6 STAT3-luciferase reporter, luminescence; host cell line lacks STAT1; AID 862; inhibition, % at 5.5 µM;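 active = inhibition above the mean inhibition across all screened compounds plus 3 SD, cut at about 44% in these data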
STAT1 activator – STAT1 signaling activation | activation (% of control), % at 5.5 µM | NIH 3T3 STAT1-luciferase reporter, IFN-gamma, luminescence; 100% = IFN-gamma alone, no compound | hit rate 2.6% among 200,000;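 active = activation above the screen-wide mean activation plus 3 SD, cut at about 130% in these data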
STAT1 blocker – inhibitors of IFN-gamma induced STAT1 signaling. NIH 3T3 STAT1-luciferase reporter, luminescence. inhibition, % at 5.5 µM. hit rate 0.35% among 200,000. AID 920;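 active = inhibition above a set limit, the mean inhibition across all tested compounds plus 3 SD, cut at about 34% in these data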
HSV augment – increases HSV replication in cells; HSV replication augmentation in cells, fold increase; maximum fold increase; hit rate 0.005% among 220,000; in the data active = maximum fold increase above about 1.5; tested in PC3 cells
STAT3 inh-2 – STAT3 inhibition, confirmation assay. shares compounds with STAT3 inh-1. U3A cells, IL-6 STAT3 luciferase reporter, luminescence; cell line lacks STAT1. inhibition, % at 5.7 µM. hit rate 45% among 1,200;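 active = inhibition above the hit cutoff computed for the primary STAT3 screen, cut at about 44% in these data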
NFkB inh 2 – counter-screen for STAT3 inhibitors: NF-kappaB inhibition | shares compounds with STAT3 inh-1 | HEK293T NF-kB luciferase reporter, TNF-alpha induced | inhibition, % at 5.7 µM | hit rate 36% among 1,200 | AID 1308;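 active = inhibition above the mean of solvent-only control wells plus 3 SD, cutoff set per campaign, cut at about 13% in these data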
STAT1 inh STAT3c – inhibits STAT1, counter-screen to STAT3 inhibitors; inhibition, % at 5.7 µM; shares compounds with STAT3 inh-1; AID 1317; NIH 3T3 STAT1-luciferase reporter, IFN-gamma induced, luminescence; hit rate 27% among 1,200;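 active = inhibition above the mean plus 3 SD of solvent-only control wells, limit set per screening run, cut at about 16% in these data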
Hits are given with their value; – = inactive; · = not tested or not shown; ! = not confirmed by another sample. Shown are actives, neighbours in structure and some others; about 5.5% of the full set was active somewhere.

SMILES	STAT3 act	Cl transport mod	STAT3 inh-1	STAT1 activator	STAT1 blocker	HSV augment	STAT3 inh-2	NFkB inh 2	STAT1 inh STAT3c
N#C/C(=N\Nc1ccc(Cl)cc1)C(N)=S	·	–	·	·	·	–	·	·	·
Cc1noc(C)c1CSc1nc2sc(C)c(C)c2c(=O)n1C1CCCC1	–	–	–	–	–	–	·	·	·
CCOC(=O)COc1ccc(S(=O)(=O)NCc2ccco2)cc1	–	·	–	–	–	–	·	·	·
Cn1c(=O)n(C)c2cc(NS(=O)(=O)c3ccc4c(c3)CCCC4)ccc21	–	·	53	–	–	–	–	–	20
O=C(Nc1ccc(N2CCN(C(=O)c3ccc(Cl)cc3)CC2)cc1)c1ccc2c(c1)OCCO2	–	–	87	–	–	–	79	29	–
Oc1ccc(F)c2cccnc12	–	–	–	–	–	–	·	·	·
COCCn1c(-c2ccc(Cl)cc2)cnc1SCC(=O)NCCc1ccc(OC)c(OC)c1	–	–	–	–	–	–	·	·	·
Cc1cccc(C)c1NC(=O)CSc1nnc(CCCCCNC(=O)OC(C)(C)C)o1	–	–	–	–	–	–	·	·	·
O=C(CN1C(=O)COc2ccc(S(=O)(=O)N3CCCC3)cc21)NCc1ccccn1	·	–	·	·	·	–	·	·	·
COc1ccc(/C=N\n2nnc3ccccc32)cc1	–	–	93	–	–	·	62	32	–
OC(COCc1cccs1)CN1CCN(c2cccc(C(F)(F)F)c2)CC1 (stereo unspecified)	–	–	–	–	–	–	·	·	·
Cc1ccn2cc(-c3cccc([N+](=O)[O-])c3)nc2c1	–	–	58.9	–	–	–	–	–	–
Clc1ccccc1Nc1nnc(-c2ccncc2)s1	–	–	59.6	130.6	–	–	–	20.2	–
Cc1ccc(SCc2cn3c(C)csc3n2)cc1	–	–	54	–	–	–	–	–	–
O=C(N/N=C/c1ccccc1)c1n[nH]c2c1CCCC2	–	–	56	–	–	–	–	–	–
CCCc1n[nH]c2c1/C(=N/O)CC(c1ccccc1)C2 (stereo unspecified)	–	·	45.4	–	–	–	43.7	–	–
Cc1ccc(-n2c(SCC(N)=O)nc3c([nH]c4ccccc43)c2=O)cc1	–	–	–	–	–	–	·	·	·
CCCOP(=O)(c1ccc(N(C)C)cc1)C(Nc1ccccc1)c1ccc(C)cc1 (stereo unspecified)	·	–	·	·	·	–	·	·	·
Cc1ccc(NCc2nnc(SCC(=O)c3ccccc3)n2Cc2ccco2)c(C)c1	–	–	–	–	–	–	·	·	·
c1csc(CNc2ccc3c(c2)OCCO3)c1	–	–	86	–	–	–	–	–	–
Cc1csc2ncc(C(=O)Nc3ccccc3F)c(=O)n12	·	·	·	·	·	–	·	·	·
Cc1sc2ncnc(NCC3COc4ccccc4O3)c2c1C (stereo unspecified)	–	–	74.1	–	–	–	83.4	32.0	23.1
O=C(Nc1ccc2c(c1)OCO2)N1CCN(Cc2ccco2)CC1	–	–	44.7	–	–	–	–	–	–
O=C(Nc1ccc(-c2nc3ccccc3s2)cc1)C1=COCCO1	–	–	54	–	–	–	77	60	31
CC(C)Cn1c(N)c(C(=O)COC(=O)CCc2nc3ccccc3s2)c(=O)n(C)c1=O	–	–	70	–	–	–	74	–	–
SMILES	STAT3 act	Cl transport mod	STAT3 inh-1	STAT1 activator	STAT1 blocker	HSV augment	STAT3 inh-2	NFkB inh 2	STAT1 inh STAT3c
Cc1ccc(C)n1-c1ccc(-c2ccnc(N)n2)cc1	–	–	45	–	–	–	–	–	–
Cc1cc(C)c(C)c(OCCCn2ccnc2)c1	–	–	–	–	–	–	·	·	·
C/C(=N/NC(=O)c1cc(C2CC2)[nH]n1)c1cccs1	–	–	76	–	–	–	52	19	–
CC(C)c1onc(C(=O)N2CCN(C(c3ccccc3)c3ccccc3)CC2)c1[N+](=O)[O-]	–	–	–	–	–	·	·	·	·
CCN(Cc1ccccc1)C(=O)CS(=O)(=O)c1ccccc1	–	–	–	–	–	–	·	·	·
CN(C)S(=O)(=O)c1ccc(C(=O)NCCSc2ccc(Br)cc2)cc1	–	–	–	–	–	–	·	·	·
CN(CC(=O)Nc1ccc(N2CCOCC2)cc1)CC(=O)Nc1ccc(Cl)cc1[N+](=O)[O-]	–	–	–	–	–	–	·	·	·
Cc1ccc2[nH]c3c(N4CCN(Cc5ccc6c(c5)OCO6)CC4)ncnc3c2c1	–	·	54	–	–	·	–	15	17
CCCOc1ccc(C(=O)NNC(=S)NC(=O)c2cc(-c3ccc(Cl)cc3)nc3ccccc23)cc1	–	–	–	–	–	–	·	·	·
Cc1ccc(S(=O)(=O)N2CCCC2C(=O)Nc2nc3ccccc3s2)cc1 (stereo unspecified)	–	–	–	–	–	–	·	·	·
Cc1ccc(-c2nc(NC(=O)c3nn(C)cc3[N+](=O)[O-])sc2C)cc1	–	–	54	–	36	–	–	15	–
CCCCNC(=S)NNC(=O)c1ccc(Br)o1	–	–	–	–	–	–	·	·	·
O=C(c1ccco1)N1CCN(S(=O)(=O)Cc2ccc(Cl)cc2)CC1	–	–	–	–	–	–	·	·	·
COC(=O)c1cccc(NC(=O)CSc2nc3cccnc3n2C)c1	–	·	57	–	–	–	48	–	–
CCOc1cc(S(=O)(=O)NCc2ccncc2)ccc1Cl	–	–	84.5	–	–	–	85.4	34.3	26.9
O=C1CN(C(=O)CSc2nc(-c3ccc(Cl)cc3)cs2)c2ccccc2N1	–	–	–	–	–	–	·	·	·
Cc1ccc(-n2c(-c3ccccc3)c[n+]3c2CCc2ccccc2-3)c(C)c1	–	–	66	–	–	–	60	–	25
Cc1ccc(COC(=O)c2nn(C)c(=O)c3ccccc23)cc1	–	–	52.0	–	–	–	46.6	17.3	20.7
COc1ccc(C2C(C(C)=O)=C(O)C(=O)N2c2nccs2)cc1OC (stereo unspecified)	–	–	–	–	–	–	·	·	·
O=C(N/N=C/c1ccccc1Cl)c1n[nH]c2c1CCCC2	–	–	68	–	–	–	73	56	23
Cn1c(-c2ccccc2)cnc1SCC(=O)N1CCCCC1	–	–	65.7	–	–	–	–	–	–
O=[N+]([O-])c1ccc(O)c(C=Nc2ccc3c(c2)OCCO3)c1	–	–	44	–	–	–	–	–	–
COc1ccc(C(=O)CSc2nnc(Cn3cnc4ccccc43)o2)cc1	–	–	73	–	–	–	49	14	–
COc1ccc(N(CC(=O)N2CCCC(C)C2)S(=O)(=O)c2c(C)nn(C)c2C)cc1 (stereo unspecified)	–	·	–	–	–	–	·	·	·
CC(NC(=O)CCc1ccccc1)c1cc2c(cc1Cl)OCCO2 (stereo unspecified)	–	–	–	–	–	·	·	·	·

From PubChem BioAssay
